Test results from ChEMBL document CHEMBL3751796, “Structure-Based Discovery of Novel Cyclophilin A Inhibitors for the Treatment of Hepatitis C Virus Infections” (J Med Chem, 2015).
pEC50, pIC50, pKd: −log10 of the molar value. Active and inactive are the calls of the source. No cut-off for these calls is given here.

What was measured:
Hepatitis C virus [1] = assay: Antiviral activity against HCV genotype 1b Con1 infected in human Huh7.5 cells assessed as inhibition of NS5A expression in membrane fractions at 2 uM by Western blot analysis; assay type: functional, organism-based; conditions: Hepacivirus hominis, isolate Con1, Huh-7
In short: (§1)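 Con1b replicon cells treated with 2 μM. Total lysates, and a membrane fraction prepared by hypotonic buffer, dounce homogenization, 220g spin and then 68 000g for 1 h at 4 °C, analyzed by Western blot for NS5A and NS5B.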

[2] = biological target: T1, Peptidyl-prolyl cis-trans isomerase B (Homo sapiens, UniProt P23284); assay: Dissociation rate to Cyclophilin B (unknown origin) by surface plasmon resonance analysis
T1 sequence (P23284 whole entry): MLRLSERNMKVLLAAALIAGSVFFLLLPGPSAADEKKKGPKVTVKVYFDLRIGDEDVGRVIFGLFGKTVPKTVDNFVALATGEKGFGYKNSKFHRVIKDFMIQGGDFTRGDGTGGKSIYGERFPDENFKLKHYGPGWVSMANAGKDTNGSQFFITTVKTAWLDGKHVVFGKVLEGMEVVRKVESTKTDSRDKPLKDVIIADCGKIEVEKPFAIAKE

[3] = biological target: T2, Peptidyl-prolyl cis-trans isomerase A (Homo sapiens, UniProt P62937); assay: Inhibition of Cyclophilin A peptidyl-prolyl cis-trans isomerase activity (unknown origin) using Succ-Ala-Leu-Pro-Phe-p-nitroaniline as substrate by enzyme kinetic analysis
Target sequence in this assay (P62937 whole entry, the tested form may be a part): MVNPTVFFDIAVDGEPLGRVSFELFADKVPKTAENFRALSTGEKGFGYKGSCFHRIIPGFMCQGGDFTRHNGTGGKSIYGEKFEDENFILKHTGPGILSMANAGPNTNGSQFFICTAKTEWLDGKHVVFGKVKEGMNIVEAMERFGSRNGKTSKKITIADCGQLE

Hepatitis C virus [4] = assay: Antiviral activity against HCV genotype 2a JFH1 infected in human Huh7.5 cells expressing GFP-fused NS5A measured 72 hrs post infection by hoechst 33342 staining based confocal microscopy; assay type: functional, organism-based, Hepacivirus hominis; conditions: JFH-1, Huh-7, 72 h
Hepatitis C virus [5] = assay: Antiviral activity against HCV genotype 1b Con1 infected in human Huh7 cells xenografted in immunodeficient NOD/SCID mouse assessed as inhibition of NS5B expression in liver at 50 mg/kg, ip up to 14 days by DAPI staining based confocal microscopy; assay type: functional, organism-based; conditions: Hepacivirus hominis, isolate Con1, Huh-7
Hepatitis C virus [6] = assay: Antiviral activity against HCV genotype 1b Con1 infected in human Huh7.5 cells assessed as stimulation of STAT2 mRNA expression at 2 uM incubated up to 96 hrs by qRT-PCR method; assay type: functional, organism-based; conditions: Hepacivirus hominis, isolate Con1, Huh-7, TDE = time-dependent effect
In short: (§2)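 mRNA measured by SYBR Green qRT-PCR using the 2^−ΔΔCT method, normalized to GAPDH and expressed as fold change vs controls.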

Hepatitis C virus [7] = assay: Antiviral activity against HCV genotype 1b Con1 infected in human Huh7.5 cells assessed as stimulation of IRF9 expression at 2 uM incubated up to 96 hrs by Western blot analysis; assay type: functional, organism-based; conditions: Hepacivirus hominis, isolate Con1, Huh-7, TDE = time-dependent effect
Hepatitis C virus [8] = assay: Antiviral activity against HCV genotype 1b Con1 infected in human Huh7.5 cells assessed as inhibition of NS5B expression at 2 uM by DAPI staining based confocal microscopy; assay type: functional, organism-based; conditions: Hepacivirus hominis, isolate Con1, Huh-7
In short: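 Con1b replicon cells treated at 2 μM. Stained with Alexa red anti-NS5A and Alexa green anti-NS5B antibodies plus DAPI, then imaged by confocal microscopy for colocalization. Images representative of at least three experiments.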

[9] = biological target: T2, Peptidyl-prolyl cis-trans isomerase A; assay: Inhibition of human Cyclophilin A interaction with HCV genotype 1b Con1 NS5B in human Huh7.5 cells at 2 uM by co-immunoprecipitation assay; assay type: cell-based; conditions: Huh-7
Target sequence in this assay (P62937 whole entry, looked up, the tested form may be a part): as the sequence (P62937 whole entry, the tested form may be a part) above

Hepatitis C virus [10] = assay: Antiviral activity against HCV genotype 1b Con1 infected in human Huh7 cells xenografted in immunodeficient NOD/SCID mouse assessed as inhibition of NS5A expression in liver at 50 mg/kg, ip up to 14 days by Western blot analysis; assay type: functional, organism-based; conditions: Hepacivirus hominis, isolate Con1, Huh-7
In short: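 Liver tissue from NOD/SCID mice engrafted with Huh7 Con1b replicon cells and dosed ip at 50 mg/kg for 14 days (5 per group). NS5A protein read by SDS-PAGE Western blot with chemiluminescence detection.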

Mus musculus [11] = organism: Mus musculus; assay: Activation of calcium-dependent calcineurin phosphatase activity in ionomycin-stimulated BALB/c mouse splenocytes assessed as dephosphorylation of NFAT1 at 1 to 10 uM preincubated for 20 hrs followed by ionomycin stimulation measured after 4 hrs by Western blot analysis
In short: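 Mouse splenocytes, 2 × 10^6/well, exposed to compound for 20 h at 37 °C, then ionomycin 1 μg/mL for 4 h. Lysed on ice for 10 min and spun at 19 000g. NFAT phosphorylation status in the supernatant read by Western blot with anti-NFATc1 antibody.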

Hepatitis C virus [12] = assay: Antiviral activity against recombinant HCV genotype 2a JFH1 infected in human […] for 5 hrs measured on day 3 post infection by luciferase reporter gene assay; assay type: functional, organism-based, Hepacivirus hominis; conditions: JFH-1, Huh-7
In short: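 Huh7.5 cells infected with JFH1-Luc virus (MOI 0.004) for 5 h at 37 °C with 3-fold serial dilutions of compound. Renilla luciferase read from lysates on day 3 postinfection to derive EC50.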

Hepatitis C virus [13] = assay: Antiviral activity against HCV genotype 1b Con1 infected in human Huh7 cells xenografted in immunodeficient NOD/SCID mouse assessed as inhibition of NS5B expression in liver at 50 mg/kg, ip up to 14 days by Western blot analysis; assay type: functional, organism-based; conditions: Hepacivirus hominis, isolate Con1, Huh-7
Hepatitis C virus [14] = assay: Antiviral activity against HCV infected in human Huh7.5 cells assessed as inhibition of IL-8 level by ELISA in presence of ribavirin; assay type: functional, organism-based; conditions: Hepacivirus hominis; Huh-7
Hepatitis C virus [15] = assay: Antiviral activity against HCV genotype 1b Con1 infected in human Huh7.5 cells assessed as reduction of IL-8 mRNA expression at 2 uM incubated up to 96 hrs by qRT-PCR method; assay type: functional, organism-based; conditions: Hepacivirus hominis, isolate Con1, Huh-7, TDE = time-dependent effect; in short: as §2
[16] = Cytotoxicity against mock-infected human Huh7.5 cells assessed as reduction in cell viability incubated for 5 hrs by MTT assay; assay type: cell-based, Huh-7; conditions: mock-infected Huh7.5 cells
In short: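 Mock-infected Huh7.5 cells run alongside the JFH1-Luc antiviral assay with 3-fold serial dilutions. Viability read by MTT assay to give CC50.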

Hepatitis C virus [17] = assay: Antiviral activity against HCV infected in human Huh7.5 cells assessed as inhibition of IL-8 level by ELISA in presence of IFN-alpha; assay type: functional, organism-based; conditions: Hepacivirus hominis; Huh-7
Hepatitis C virus [18] = assay: Antiviral activity against HCV genotype 1b Con1 infected in human Huh7.5 cells assessed as stimulation of STAT2 expression at 2 uM incubated up to 96 hrs by Western blot analysis; assay type: functional, organism-based; conditions: Hepacivirus hominis, isolate Con1, Huh-7, TDE = time-dependent effect
Mus musculus [19] = assay: Nephrotoxicity in BALB/c mouse assessed as changes in serum creatinine level at 50 mg/kg, iv for 2 weeks; assay type: toxicity, organism-based; conditions: in vivo, 336 h
[20] = biological target: T1, Peptidyl-prolyl cis-trans isomerase B
[21] = biological target: T2, Peptidyl-prolyl cis-trans isomerase A; assay: Inhibition of human Cyclophilin A interaction with HCV genotype 1b Con1 NS5A in human Huh7.5 cells at 2 uM by co-immunoprecipitation assay; assay type: cell-based; conditions: Huh-7
Target sequence in this assay (P62937 whole entry, looked up, the tested form may be a part): as the sequence (P62937 whole entry, the tested form may be a part) above

Hepatitis C virus [22] = assay: Antiviral activity against HCV genotype 1b Con1 infected in human Huh7.5 cells assessed as inhibition of NS5B expression in membrane fractions at 2 uM by Western blot analysis; assay type: functional, organism-based; conditions: Hepacivirus hominis, isolate Con1, Huh-7; in short: as §1
[23] = Cytotoxicity against HCV genotype 1b Con1 infected human Huh7.5 cells expressing GFP-fused NS5A assessed as reduction in cell viability measured 72 hrs post infection by hoechst 33342 staining based confocal microscopy; design: species or system Huh-7
In short: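 Huh7 replicon cells expressing NS5A-GFP seeded at 2 × 10^3/well and left overnight, then given serially diluted compound. At 72 h, fixed in 2% PFA and nuclei stained with Hoechst 33342 (10 μg/mL). Automated confocal imaging: GFP-positive cells give activity, nuclei counts give cytotoxicity. EC50/CC50 from nonlinear regression.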

Hepatitis C virus [24] = assay: Antiviral activity against HCV genotype 1b Con1 infected in human Huh7.5 cells assessed as stimulation of OAS1 mRNA expression at 2 uM incubated up to 96 hrs by qRT-PCR method; assay type: functional, organism-based; conditions: Hepacivirus hominis, isolate Con1, Huh-7, TDE = time-dependent effect; in short: as §2

koff [2]: 8.25 ×10⁻⁴ /s
pIC50 [3]: 8.26
pEC50 (Hepatitis C virus [4]): 5.95
inhibition [9]: Active
Activity (Mus musculus [11]): Active
pEC50 (Hepatitis C virus [12]): 5.28
pKd [20]: 5.68
inhibition [21]: Active
Structure (SMILES): COc1cc(C(C(=O)NC2CCCCC2)N(C(=O)Cc2c[nH]c3ccccc23)c2ccc(C(C)C)cc2)cc(OC)c1OC (centres undefined)
inhibition (Hepatitis C virus [1]): Active
inhibition (Hepatitis C virus [5]): Active
Activity (Hepatitis C virus [6]): tde
Activity (Hepatitis C virus [7]): tde
inhibition (Hepatitis C virus [8]): Active
inhibition (Hepatitis C virus [10]): Active
inhibition (Hepatitis C virus [13]): Active
inhibition (Hepatitis C virus [14]): Active
Activity (Hepatitis C virus [15]): tde
CC50 at 5 h [16]: > 100 µM
inhibition (Hepatitis C virus [17]): Active
Activity (Hepatitis C virus [18]): tde
Activity (Mus musculus [19]): Non-toxic
inhibition (Hepatitis C virus [22]): Active
CC50 at 72 h [23]: 12.4 µM
Activity (Hepatitis C virus [24]): tde
